# Results as given in the M2OR odorant receptor database.
# Columns and labels:
# Conditions in all cases: stereoisomer not certain
# UniProt Q8VG27 = target: T1, UniProt Q8VG27
# T1 sequence (whole entry): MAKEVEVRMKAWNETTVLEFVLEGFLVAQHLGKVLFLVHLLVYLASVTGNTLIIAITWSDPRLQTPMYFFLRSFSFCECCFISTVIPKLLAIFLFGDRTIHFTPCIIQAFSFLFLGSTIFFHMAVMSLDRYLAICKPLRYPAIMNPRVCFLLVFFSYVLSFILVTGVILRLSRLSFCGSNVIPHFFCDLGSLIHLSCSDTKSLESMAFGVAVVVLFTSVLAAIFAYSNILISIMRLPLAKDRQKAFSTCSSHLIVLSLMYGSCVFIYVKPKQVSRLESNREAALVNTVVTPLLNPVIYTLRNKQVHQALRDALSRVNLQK
# Outline: (§1)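 Assay methods differ from source to source, frequently being transient luciferase assays in mammalian cell lines. For each receptor–molecule pair, the label responsive (active) applies when the original authors judged the measured signal statistically different from baseline, and non-responsive (inactive) applies otherwise.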
# UniProt Q8VG53 = target: T2, UniProt Q8VG53
# T2 sequence (whole entry): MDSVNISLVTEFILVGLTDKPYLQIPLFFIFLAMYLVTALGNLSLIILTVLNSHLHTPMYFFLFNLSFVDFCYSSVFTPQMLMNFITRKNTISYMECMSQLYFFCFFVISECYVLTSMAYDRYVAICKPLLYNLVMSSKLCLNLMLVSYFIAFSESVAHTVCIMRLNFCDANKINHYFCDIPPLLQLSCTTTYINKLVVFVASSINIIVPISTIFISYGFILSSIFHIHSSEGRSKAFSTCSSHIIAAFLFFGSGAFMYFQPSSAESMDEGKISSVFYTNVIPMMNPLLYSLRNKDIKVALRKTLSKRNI
# Outline: as §1
# UniProt Q8VG64 = target: T3, UniProt Q8VG64
# T3 sequence (whole entry): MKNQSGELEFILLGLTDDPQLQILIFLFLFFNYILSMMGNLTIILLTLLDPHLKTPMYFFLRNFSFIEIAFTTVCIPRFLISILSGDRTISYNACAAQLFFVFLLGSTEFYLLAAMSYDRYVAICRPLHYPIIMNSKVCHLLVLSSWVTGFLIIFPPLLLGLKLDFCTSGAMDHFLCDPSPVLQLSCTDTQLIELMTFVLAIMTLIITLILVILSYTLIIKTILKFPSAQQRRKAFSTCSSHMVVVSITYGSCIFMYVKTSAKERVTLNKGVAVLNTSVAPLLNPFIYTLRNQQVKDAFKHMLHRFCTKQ
# Outline: as §1
# UniProt Q8VGB9 = target: T4, UniProt Q8VGB9
# T4 sequence (whole entry): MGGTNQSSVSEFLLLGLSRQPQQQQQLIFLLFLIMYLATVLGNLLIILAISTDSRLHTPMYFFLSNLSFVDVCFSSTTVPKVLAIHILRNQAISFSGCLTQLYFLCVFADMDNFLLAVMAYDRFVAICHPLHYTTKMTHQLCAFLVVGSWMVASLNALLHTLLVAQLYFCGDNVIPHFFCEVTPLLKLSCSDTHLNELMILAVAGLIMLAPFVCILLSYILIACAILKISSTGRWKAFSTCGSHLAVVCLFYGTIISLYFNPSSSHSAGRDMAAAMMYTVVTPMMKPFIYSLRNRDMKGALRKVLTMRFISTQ
# Outline: as §1
# UniProt Q8VGC6 = target: T5, UniProt Q8VGC6
# T5 sequence (whole entry): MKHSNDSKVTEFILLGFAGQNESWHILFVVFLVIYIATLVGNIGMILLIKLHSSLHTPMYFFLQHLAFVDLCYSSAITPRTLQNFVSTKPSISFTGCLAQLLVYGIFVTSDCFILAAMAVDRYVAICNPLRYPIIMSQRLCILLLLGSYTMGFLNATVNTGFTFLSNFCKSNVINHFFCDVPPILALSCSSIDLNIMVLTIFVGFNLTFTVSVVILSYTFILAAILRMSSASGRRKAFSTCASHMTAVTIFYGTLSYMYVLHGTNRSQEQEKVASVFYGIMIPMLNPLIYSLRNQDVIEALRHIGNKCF
# Outline: as §1
# UniProt Q8VGJ3 = target: T6, UniProt Q8VGJ3
# T6 sequence (whole entry): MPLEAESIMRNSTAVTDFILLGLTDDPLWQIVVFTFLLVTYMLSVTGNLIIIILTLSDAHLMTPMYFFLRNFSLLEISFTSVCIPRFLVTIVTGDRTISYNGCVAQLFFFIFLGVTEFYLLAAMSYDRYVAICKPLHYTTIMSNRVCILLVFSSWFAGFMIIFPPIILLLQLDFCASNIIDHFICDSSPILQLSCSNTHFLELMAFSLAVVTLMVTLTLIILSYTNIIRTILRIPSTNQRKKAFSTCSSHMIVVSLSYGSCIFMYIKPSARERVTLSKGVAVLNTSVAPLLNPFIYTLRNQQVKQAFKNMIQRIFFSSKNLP
# Outline: as §1
# UniProt Q8VGL0 = target: T7, UniProt Q8VGL0
# T7 sequence (whole entry): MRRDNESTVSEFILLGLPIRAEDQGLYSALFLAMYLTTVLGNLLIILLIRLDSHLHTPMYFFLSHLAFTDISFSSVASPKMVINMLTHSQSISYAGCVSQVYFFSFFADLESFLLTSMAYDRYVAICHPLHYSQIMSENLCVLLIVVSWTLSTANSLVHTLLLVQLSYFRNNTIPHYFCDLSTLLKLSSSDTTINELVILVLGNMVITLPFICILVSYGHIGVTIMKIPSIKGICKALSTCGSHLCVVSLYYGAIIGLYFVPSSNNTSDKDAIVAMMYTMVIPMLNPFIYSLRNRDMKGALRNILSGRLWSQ
# Outline: as §1
# UniProt Q8VG49 = target: T8, UniProt Q8VG49
# T8 sequence (whole entry): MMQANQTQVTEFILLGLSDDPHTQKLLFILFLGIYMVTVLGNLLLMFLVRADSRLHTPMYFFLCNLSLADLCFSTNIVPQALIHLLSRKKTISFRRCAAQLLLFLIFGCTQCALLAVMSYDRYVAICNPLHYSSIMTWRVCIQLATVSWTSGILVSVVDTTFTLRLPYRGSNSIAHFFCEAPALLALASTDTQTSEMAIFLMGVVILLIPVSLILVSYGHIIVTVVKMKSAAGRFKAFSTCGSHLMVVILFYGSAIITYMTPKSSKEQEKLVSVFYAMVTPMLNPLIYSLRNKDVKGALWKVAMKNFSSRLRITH
# Outline: as §1
# UniProt Q8VG77 = target: T9, UniProt Q8VG77
# T9 sequence (whole entry): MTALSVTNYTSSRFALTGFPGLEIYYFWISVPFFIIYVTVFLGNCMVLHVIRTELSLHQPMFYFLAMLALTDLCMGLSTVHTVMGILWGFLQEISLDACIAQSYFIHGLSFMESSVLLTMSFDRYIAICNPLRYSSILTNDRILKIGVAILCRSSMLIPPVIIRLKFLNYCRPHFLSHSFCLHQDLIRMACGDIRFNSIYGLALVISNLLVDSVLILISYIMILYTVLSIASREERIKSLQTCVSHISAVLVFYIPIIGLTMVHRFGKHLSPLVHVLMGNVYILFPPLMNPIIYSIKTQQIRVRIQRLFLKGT
# Outline: as §1
# UniProt Q8VG96 = target: T10, UniProt Q8VG96
# T10 sequence (whole entry): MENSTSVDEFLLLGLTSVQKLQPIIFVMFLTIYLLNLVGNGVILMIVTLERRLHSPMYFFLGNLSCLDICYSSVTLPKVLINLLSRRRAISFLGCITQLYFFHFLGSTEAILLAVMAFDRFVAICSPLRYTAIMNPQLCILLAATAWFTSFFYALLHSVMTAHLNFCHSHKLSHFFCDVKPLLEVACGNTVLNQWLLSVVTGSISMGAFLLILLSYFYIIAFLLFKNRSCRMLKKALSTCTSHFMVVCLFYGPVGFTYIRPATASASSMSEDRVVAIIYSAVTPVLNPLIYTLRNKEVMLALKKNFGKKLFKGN
# Outline: as §1
# UniProt Q8VGD7 = target: T11, UniProt Q8VGD7
# T11 sequence (whole entry): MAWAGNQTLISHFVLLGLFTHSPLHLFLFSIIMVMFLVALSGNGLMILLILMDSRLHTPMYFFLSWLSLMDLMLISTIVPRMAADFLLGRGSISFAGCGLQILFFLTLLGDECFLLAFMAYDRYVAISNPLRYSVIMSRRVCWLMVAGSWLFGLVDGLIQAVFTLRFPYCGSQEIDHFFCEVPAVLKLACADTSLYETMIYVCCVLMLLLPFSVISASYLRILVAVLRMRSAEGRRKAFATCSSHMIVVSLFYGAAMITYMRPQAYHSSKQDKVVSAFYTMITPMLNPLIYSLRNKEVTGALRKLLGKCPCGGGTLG
# Outline: as §1
# UniProt Q8VGH1 = target: T12, UniProt Q8VGH1
# T12 sequence (whole entry): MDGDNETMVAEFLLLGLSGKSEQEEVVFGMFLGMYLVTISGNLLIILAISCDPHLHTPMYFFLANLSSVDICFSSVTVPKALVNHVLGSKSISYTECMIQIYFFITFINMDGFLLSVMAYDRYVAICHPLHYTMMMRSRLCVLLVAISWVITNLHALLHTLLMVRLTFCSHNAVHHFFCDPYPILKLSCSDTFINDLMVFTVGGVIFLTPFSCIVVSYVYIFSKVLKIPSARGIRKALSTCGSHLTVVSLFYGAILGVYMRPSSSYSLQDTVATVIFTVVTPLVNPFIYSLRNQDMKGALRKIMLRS
# Outline: as §1
# UniProt Q8VGJ1 = target: T13, UniProt Q8VGJ1
# T13 sequence (whole entry): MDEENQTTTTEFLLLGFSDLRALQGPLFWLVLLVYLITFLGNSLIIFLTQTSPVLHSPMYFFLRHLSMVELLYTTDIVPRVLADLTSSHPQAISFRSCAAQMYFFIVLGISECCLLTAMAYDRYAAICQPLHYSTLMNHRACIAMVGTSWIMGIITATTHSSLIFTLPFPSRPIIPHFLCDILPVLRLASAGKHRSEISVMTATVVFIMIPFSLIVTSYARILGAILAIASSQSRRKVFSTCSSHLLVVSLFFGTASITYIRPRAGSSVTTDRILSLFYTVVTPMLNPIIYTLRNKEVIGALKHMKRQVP
# Outline: as §1
# UniProt Q8VGJ5 = target: T14, UniProt Q8VGJ5
# T14 sequence (whole entry): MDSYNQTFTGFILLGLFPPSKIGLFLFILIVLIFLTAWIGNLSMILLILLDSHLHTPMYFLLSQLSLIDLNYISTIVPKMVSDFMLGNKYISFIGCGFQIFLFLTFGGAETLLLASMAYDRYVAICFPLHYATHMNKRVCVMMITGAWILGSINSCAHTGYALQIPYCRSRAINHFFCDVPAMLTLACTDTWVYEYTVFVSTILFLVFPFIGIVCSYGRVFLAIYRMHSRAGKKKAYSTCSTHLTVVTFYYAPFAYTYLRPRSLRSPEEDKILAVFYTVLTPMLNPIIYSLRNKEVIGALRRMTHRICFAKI
# Outline: as §1
# UniProt Q8VGL7 = target: T15, UniProt Q8VGL7
# T15 sequence (whole entry): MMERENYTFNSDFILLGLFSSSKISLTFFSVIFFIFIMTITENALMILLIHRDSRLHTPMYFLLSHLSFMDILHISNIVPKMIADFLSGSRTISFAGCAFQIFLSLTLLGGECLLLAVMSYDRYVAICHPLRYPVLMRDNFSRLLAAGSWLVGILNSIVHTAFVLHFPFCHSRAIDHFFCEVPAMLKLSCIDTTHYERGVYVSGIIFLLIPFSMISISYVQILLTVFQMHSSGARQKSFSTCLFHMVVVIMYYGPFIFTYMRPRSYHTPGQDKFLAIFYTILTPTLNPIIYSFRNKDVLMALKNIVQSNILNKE
# Outline: as §1
SMILES,odorant receptor agonist call (UniProt Q8VG27),odorant receptor agonist call (UniProt Q8VG53),odorant receptor agonist call (UniProt Q8VG64),odorant receptor agonist call (UniProt Q8VGB9),odorant receptor agonist call (UniProt Q8VGC6),odorant receptor agonist call (UniProt Q8VGJ3),odorant receptor agonist call (UniProt Q8VGL0),odorant receptor agonist call (UniProt Q8VG49),odorant receptor agonist call (UniProt Q8VG77),odorant receptor agonist call (UniProt Q8VG96),odorant receptor agonist call (UniProt Q8VGD7),odorant receptor agonist call (UniProt Q8VGH1),odorant receptor agonist call (UniProt Q8VGJ1),odorant receptor agonist call (UniProt Q8VGJ5),odorant receptor agonist call (UniProt Q8VGL7)
CCOC(=O)CC(C)C,inactive,inactive,inactive,inactive,inactive,inactive,inactive,,,,,,,,
CC(C)=CCCC(C)CCO (centres undefined),inactive,inactive,inactive,inactive,active,inactive,active,inactive,inactive,inactive,inactive,inactive,inactive,inactive,inactive
CC(=O)OC1(C)CCC23CC1C(C)(C)C2CCC3C (centres undefined),inactive,inactive,inactive,inactive,inactive,inactive,inactive,,,,,,,,
CCC=CCCC=CC=O,inactive,inactive,inactive,inactive,inactive,inactive,inactive,,,,,,,,
OCCc1ccccc1,inactive,inactive,inactive,inactive,inactive,inactive,inactive,,,,,,,,
Cc1ccc(C(C)C)cc1,inactive,inactive,inactive,inactive,inactive,inactive,inactive,,,,,,,,
CCCCCCC(C=O)=Cc1ccccc1,inactive,inactive,inactive,inactive,inactive,inactive,inactive,,,,,,,,
CC=CC(=O)C1=C(C)CCCC1(C)C,inactive,inactive,inactive,inactive,inactive,inactive,inactive,,,,,,,,
